pKi: −log10 of the molar value. The source made the active and inactive calls. No cut-off for these calls is given here.
Legend:
[1] = tested on: Aphis gossypii; assay: Insecticidal activity against Aphis gossypii (cotton aphid) infested expanded cotyledon stage of summer crookneck squash seedlings assessed as mortality at 50 ppm applied as spray after 72 hr by dissecting binocular microscopic analysis relative to control; assay type: functional
Summary of the method: (§1)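 Four replicate plants per rate; controls were eight plants sprayed with blank-stock diluent. Plants held 72 h at about 74 °F, 40% RH, 24 h photoperiod. Live nonwinged aphids were counted on cotyledon undersides. Percent control was calculated by Abbott's correction against the solvent blank.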

[2] = target: T1, Nicotinic acetylcholine receptor alpha 5 subunit (Musca domestica, UniProt A9XFY4); assay: Displacement of [3H]imidacloprid from nicotinic acetylcholine receptor in Musca domestica (house fly) head membrane after 1 hr by liquid scintillation counting analysis
T1 sequence (A9XFY4 whole entry): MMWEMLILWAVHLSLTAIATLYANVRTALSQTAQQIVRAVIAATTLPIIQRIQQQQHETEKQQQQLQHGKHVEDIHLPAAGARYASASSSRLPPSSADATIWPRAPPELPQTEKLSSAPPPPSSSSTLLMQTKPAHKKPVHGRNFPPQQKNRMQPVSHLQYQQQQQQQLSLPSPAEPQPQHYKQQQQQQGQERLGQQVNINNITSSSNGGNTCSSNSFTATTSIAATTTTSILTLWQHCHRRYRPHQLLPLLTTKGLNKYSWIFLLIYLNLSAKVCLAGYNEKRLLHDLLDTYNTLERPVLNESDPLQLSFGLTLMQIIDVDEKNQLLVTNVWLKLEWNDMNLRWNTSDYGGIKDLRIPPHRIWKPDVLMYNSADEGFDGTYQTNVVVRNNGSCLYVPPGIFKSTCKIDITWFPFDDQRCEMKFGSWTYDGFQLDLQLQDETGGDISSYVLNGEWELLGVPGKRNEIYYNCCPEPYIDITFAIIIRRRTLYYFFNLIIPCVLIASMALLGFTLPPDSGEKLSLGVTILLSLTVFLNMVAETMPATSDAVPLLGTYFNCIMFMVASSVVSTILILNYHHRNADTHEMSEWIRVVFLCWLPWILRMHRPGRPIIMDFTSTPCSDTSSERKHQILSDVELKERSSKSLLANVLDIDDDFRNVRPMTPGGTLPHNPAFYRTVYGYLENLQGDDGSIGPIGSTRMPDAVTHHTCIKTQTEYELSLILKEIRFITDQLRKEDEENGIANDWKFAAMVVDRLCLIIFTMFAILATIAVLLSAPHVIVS
Summary of the method: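 Housefly heads separated from liquid-nitrogen-frozen adults, homogenized in ice-cold sucrose/EDTA/Tris-HCl/PMSF buffer. Membranes were prepared by 1000g then twice 35000g spins, resuspended in 50 mM Tris-HCl pH 7.4 and stored at -80 °C. Binding buffer was 120 mM NaCl, 50 mM Tris-HCl pH 7.4, with [3H]imidacloprid at 2 nM final and DMSO ≤0.25%. Incubation 1 h at 22 °C, then GF/C filtration. Nonspecific binding was set with 10^-4 M nicotine. Three runs in triplicate.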

[3] = tested on: Aphis gossypii; assay: Insecticidal activity against Aphis gossypii (cotton aphid) infested expanded cotyledon stage of summer crookneck squash seedlings assessed as mortality at 5 ppm applied as spray after 72 hr by dissecting binocular microscopic analysis relative to control; assay type: functional; summary of the method: as §1
[4] = tested on: Aphis gossypii; assay: Insecticidal activity against Aphis gossypii (cotton aphid) infested expanded cotyledon stage of summer crookneck squash seedlings assessed as mortality at 0.78 ppm applied as spray after 72 hr by dissecting binocular microscopic analysis relative to control; assay type: functional; summary of the method: as §1
[5] = tested on: Bemisia tabaci; assay: Insecticidal activity against Bemisia tabaci (sweet potato whitefly); assay type: functional, organism-based
[6] = tested on: Nilaparvata lugens; assay: Insecticidal activity against Nilaparvata lugens (brown plant hopper); assay type: functional, organism-based
[7] = tested on: Nephotettix cincticeps; assay: Insecticidal activity against Nephotettix cincticeps (green rice leafhopper); assay type: functional, organism-based
[8] = tested on: Aphis gossypii; assay: Insecticidal activity against Aphis gossypii (cotton aphid) infested expanded cotyledon stage of summer crookneck squash seedlings assessed as mortality at 0.5 ppm applied as spray after 72 hr by dissecting binocular microscopic analysis relative to control; assay type: functional; summary of the method: as §1

N#C/N=C1\NCCN1Cc1ccc(Cl)nc1
mortality at 50 ppm [1]: 90%
pKi [2]: 7.77
mortality at 5 ppm [3]: 90%

CN(C)C(=O)/C(=N\C#N)N(C)Cc1ccc(Cl)nc1
mortality at 50 ppm [1]: 50%
pKi [2]: 5.42
mortality at 5 ppm [3]: < 50%

CN1CCN(Cc2ccc(Cl)nc2)/C(=N/C#N)C1=O
mortality at 0.78 ppm [4]: 90%
mortality at 50 ppm [1]: 90%
Activity [5]: Active
pKi [2]: 8.22
Activity [6]: Active
Activity [7]: Active

O=C1/C(=N\O)NCCN1Cc1ccc(Cl)nc1
mortality at 50 ppm [1]: 70%
mortality at 5 ppm [3]: 50%
mortality at 0.5 ppm [8]: < 50%

O=C1C(=S)NCCN1Cc1ccc(Cl)nc1
mortality at 50 ppm [1]: 90%
pKi [2]: 5.75
mortality at 5 ppm [3]: 50%
mortality at 0.5 ppm [8]: 50%

CN1C/C(=N\C#N)N(Cc2ccc(Cl)nc2)CC1=O
mortality at 50 ppm [1]: 70%
mortality at 5 ppm [3]: < 50%

CN1CCN(CC2CCOC2)/C(=N\C#N)C1=O (stereo not drawn)
mortality at 50 ppm [1]: < 50%
pKi [2]: 6.29
mortality at 5 ppm [3]: < 50%

CO/N=C1/NCCN(Cc2ccc(Cl)nc2)C1=O
mortality at 50 ppm [1]: 90%
pKi [2]: 5.82
mortality at 5 ppm [3]: 70%
mortality at 0.5 ppm [8]: 50%

N#C/N=C1/NCCN(Cc2ccc(Cl)nc2)C1=O
mortality at 50 ppm [1]: 90%
pKi [2]: 6.36
mortality at 5 ppm [3]: 50%
mortality at 0.5 ppm [8]: < 50%

O=C1/C(=N\S(=O)(=O)C(F)(F)F)NCCN1Cc1ccc(Cl)nc1
mortality at 50 ppm [1]: 90%
pKi [2]: 6.23
mortality at 5 ppm [3]: 90%
mortality at 0.5 ppm [8]: < 50%

CN1CCN=C(N(C#N)Cc2ccc(Cl)nc2)C1=O
mortality at 50 ppm [1]: < 50%
mortality at 5 ppm [3]: < 50%

CN1CCN(Cc2cnc(Cl)s2)/C(=N\C#N)C1=O
mortality at 0.78 ppm [4]: 70%
mortality at 50 ppm [1]: 90%
pKi [2]: 8.40

NC(=S)N/N=C1/NCCN(Cc2ccc(Cl)nc2)C1=O
mortality at 50 ppm [1]: < 50%
pKi [2]: 5.41
mortality at 5 ppm [3]: < 50%

O=C1NCCN(Cc2ccc(Cl)nc2)C1=O
mortality at 50 ppm [1]: 90%
pKi [2]: 6.40
mortality at 5 ppm [3]: 90%
mortality at 0.5 ppm [8]: 50%
